In assay [1] the target is T1, Transforming growth factor beta-1 proprotein/Mothers against decapentaplegic homolog 3 (Mus musculus) (UniProt P04202+Q8BUN5). Description: Inhibition of TGF-beta1/smad3 signaling pathway in mouse NIH/3T3 cells at 10 uM after 18 hrs by CAGA-luciferase reporter gene assay relative to control. It is filed as cell-based. In short, it runs like this:
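CAGA12-luciferase stably transfected NIH3T3 cells plated overnight. Treated with TGF-β1 (5 ng/mL) with or without compound at 10 µM in DMEM containing 0.1% FBS for 18 h. Lysate luminescence integrated over the first 20 s. Inhibition ratio calculated from TGF-β1-stimulated signal of treated versus control wells; mean of three independent experiments.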
(Reporter assays use an easily measured gene product as a stand-in for the process of interest.)

The target of assay [2] is Transforming growth factor beta-1 proprotein (Mus musculus) (UniProt P04202). Description: Inhibition of TGF-beta1 in mouse Mlg cells assessed as reduction in cell migration at 10 uM after 24 hrs by wound healing based light microscopy. A digest of the protocol:
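Confluent Mlg monolayers scratched to a 100-µm wound. Cells then cultured in serum-free medium with or without TGF-β1 (5 ng/mL) and compound at 10 µM. Light-microscope images taken at 0, 12 and 24 h; wound area expressed relative to the initial scratch.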

For assay [3] the target is unchanged. Description: Inhibition of TGF-beta1 in mouse Mlg cells assessed as decrease in cell viability at 10 uM after 24 hrs by MTT assay. It is filed as cell-based. In short, it runs like this: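 Mlg cells exposed to TGF-β1 (5 ng/mL) with or without compound at 10 µM for 24 h; DMSO-treated cells served as control. MTT added for 4 h, then DMSO, and absorbance read. Viability normalized to control as 100%. Triplicate.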
(Tetrazolium assays rely on reduction of a dye to a coloured formazan, in cell work by metabolically active cells.)

Assay [4] shares this target. Nature of the assay: Inhibition of TGF-beta1 in mouse Mlg cells assessed as reduction in Col1a1 mRNA expression level at 10 uM after 24 hrs by qRT-PCR method. It is filed as cell-based. In short, it runs like this:
(§1)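 Mlg lung fibroblasts treated with or without TGF-β1 (5 ng/mL) plus compound at 10 µM for 24 h. α-SMA, Col1a1 and Fn1 mRNA measured by real-time PCR with β-actin reference primers. n=3.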
On the technique in general: Quantitative PCR measures a nucleic acid by following its amplification.

For assay [5] the target is unchanged. Description: Inhibition of TGF-beta1 in mouse Mlg cells assessed as reduction in alpha-SMA mRNA expression level at 10 uM after 24 hrs by qRT-PCR method. The class given is cell-based. A digest of the protocol:
as §1

For assay [6] the target is unchanged. Nature of the assay: Inhibition of TGF-beta1 in mouse Mlg cells assessed as reduction in fibronectin mRNA expression level at 10 uM after 24 hrs by qRT-PCR method. It is filed as cell-based. A digest of the protocol:
as §1

Assay [7] deals with T1, Transforming growth factor beta-1 proprotein/Mothers against decapentaplegic homolog 3 (Mus musculus). Description: Inhibition of TGF-beta1/smad3 signaling pathway in mouse NIH/3T3 cells at 5 to 40 uM after 18 hrs by CAGA-luciferase reporter gene assay. It is filed as cell-based. In short, it runs like this: (§2)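 CAGA12-luciferase NIH3T3 cells stimulated with TGF-β1 (5 ng/mL) in 0.1% FBS DMEM alongside compound at 5, 10, 20 and 40 µM for 18 h. Lysate luciferase read over the first 20 s. Triplicate.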

Assay [8] has the same target. Nature of the assay: Inhibition of TGF-beta1/smad3 signaling pathway in mouse NIH/3T3 cells assessed as decrease in ECM production at 10 uM after 24 hrs. The class given is cell-based.
For assay [9] the target is unchanged. Description: Inhibition of TGF-beta1/smad3 signaling pathway in mouse NIH/3T3 cells at 40 uM after 18 hrs by CAGA-luciferase reporter gene assay. It is filed as cell-based. In short, it runs like this:
as §2

The subject of assay [10] is Mus musculus. Description: In vivo inhibition of TGF-beta1/smad3 signaling pathway in bleomycin-induced pulmonary fibrosis in C57BL/6 mouse model assessed as decrease in alpha-SMA level in lung tissue at 100 mg/kg, po qd administered from day 7 to 14 by immunohistochemical analysis. The class given is functional, organism-based. A digest of the protocol:
(§3)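 Lungs from bleomycin-challenged C57BL/6 mice (2 U/kg intratracheal; 100 mg/kg daily, days 7-14) were paraffin-embedded and dewaxed. Citrate (0.01 M) microwave antigen retrieval, then 5% serum block. Primary antibodies overnight at 4 °C: α-SMA 1:200, collagen I 1:100, p-Smad3 1:50. Secondary antibody 1 h at room temperature, then hematoxylin counterstain and microscopy.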

Assay [11] has as its system Mus musculus. Nature of the assay: In vivo inhibition of TGF-beta1/smad3 signaling pathway in bleomycin-induced pulmonary fibrosis in C57BL/6 mouse model assessed as decrease in smad3 phosphorylation level in lung tissue at 100 mg/kg, po qd administered from day 7 to 14 by immunohistochemical analysis. The class given is functional, organism-based. In short, it runs like this:
as §3

The target of assay [12] is T1, Transforming growth factor beta-1 proprotein/Mothers against decapentaplegic homolog 3 (Mus musculus). Description: Inhibition of TGF-beta1/smad3 signaling pathway in mouse NIH/3T3 cell extract assessed as decrease in alpha-SMA protein expression at 10 uM after 24 hrs by Western blot analysis.
For assay [13], the system named is Mus musculus. Nature of the assay: In vivo inhibition of TGF-beta1/smad3 signaling pathway in bleomycin-induced pulmonary fibrosis in C57BL/6 mouse model assessed as decrease in Col1 level in lung tissue at 100 mg/kg, po qd administered from day 7 to 14 by immunohistochemical analysis. The class given is functional, organism-based. In short, it runs like this:
as §3

Assay [14] relates to Mus musculus. Nature of the assay: Antifibrotic activity in bleomycin-induced pulmonary fibrosis in C57BL/6 mouse model assessed as decrease in collagen content in lung at 100 mg/kg, po qd administered from day 7 to 14 by spectrophotometric method. It is filed as functional, organism-based. A digest of the protocol: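 Bleomycin model as above: 2 U/kg intratracheal in male C57BL/6 mice, 100 mg/kg daily from day 7 to day 14. Right lungs collected at day 14, dried and acid-hydrolysed, filtered, and pH adjusted to 6.5-8.0. Hydroxyproline then measured by chloramine-T spectrophotometry.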

Assay [15] deals with T1, Transforming growth factor beta-1 proprotein/Mothers against decapentaplegic homolog 3 (Mus musculus). Description: Inhibition of TGF-beta1/smad3 signaling pathway in mouse NIH/3T3 cell extract assessed as decrease in Smad3 phosphorylation at 10 uM after 30 mins by Western blot analysis. It is filed as protein assay.
Assay [16] has as its system Mus musculus. Nature of the assay: In vivo inhibition of TGF-beta1/smad3 signaling pathway in bleomycin-induced pulmonary fibrosis in C57BL/6 mouse model assessed as decrease in Col1 protein expression level in lung tissue at 100 mg/kg, po qd administered from day 7 to 14 by Western blot analysis. It is filed as functional, organism-based.
The subject of assay [17] is Mus musculus. Nature of the assay: Antifibrotic activity in bleomycin-induced pulmonary fibrosis in C57BL/6 mouse model assessed as fibrotic area in lungs at 100 mg/kg, po qd administered from day 7 to 14 by hematoxylin-eosin staining based fluorescence microscopy. The class given is functional. A digest of the protocol:
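Male C57BL/6 mice (7-8 weeks, n=5/group) given intratracheal bleomycin 2 U/kg under chloral hydrate anaesthesia. Dosing at 100 mg/kg daily from day 7 to day 14, sacrifice at day 14. Left lungs formalin-fixed, paraffin-embedded, 5 µm sections HE-stained. Fibrosis ratio taken as fibrotic-region pixels over total lung pixels.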

SMILES strings stand for the structures. The source made the active and inactive calls. The calls are words filed in the database; no cut-off is given here.

Chain of Transforming growth factor beta-1 proprotein (Mus musculus) (P04202 whole entry): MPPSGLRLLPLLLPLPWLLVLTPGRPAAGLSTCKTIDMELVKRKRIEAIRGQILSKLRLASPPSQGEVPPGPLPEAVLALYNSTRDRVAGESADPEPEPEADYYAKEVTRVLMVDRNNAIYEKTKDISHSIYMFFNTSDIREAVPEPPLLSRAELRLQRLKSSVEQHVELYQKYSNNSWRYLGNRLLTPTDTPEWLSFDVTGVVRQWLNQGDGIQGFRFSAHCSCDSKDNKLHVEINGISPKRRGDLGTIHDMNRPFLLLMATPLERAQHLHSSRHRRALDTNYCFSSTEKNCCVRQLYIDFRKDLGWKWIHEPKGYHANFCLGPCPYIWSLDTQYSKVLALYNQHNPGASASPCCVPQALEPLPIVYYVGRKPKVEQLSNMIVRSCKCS
T1 sequence (P04202 279-390 limits assumed): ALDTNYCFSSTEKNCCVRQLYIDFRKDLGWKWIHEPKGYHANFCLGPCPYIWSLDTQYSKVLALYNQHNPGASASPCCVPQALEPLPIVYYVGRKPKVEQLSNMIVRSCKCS
T1 sequence (Q8BUN5 2-425 partner limits assumed): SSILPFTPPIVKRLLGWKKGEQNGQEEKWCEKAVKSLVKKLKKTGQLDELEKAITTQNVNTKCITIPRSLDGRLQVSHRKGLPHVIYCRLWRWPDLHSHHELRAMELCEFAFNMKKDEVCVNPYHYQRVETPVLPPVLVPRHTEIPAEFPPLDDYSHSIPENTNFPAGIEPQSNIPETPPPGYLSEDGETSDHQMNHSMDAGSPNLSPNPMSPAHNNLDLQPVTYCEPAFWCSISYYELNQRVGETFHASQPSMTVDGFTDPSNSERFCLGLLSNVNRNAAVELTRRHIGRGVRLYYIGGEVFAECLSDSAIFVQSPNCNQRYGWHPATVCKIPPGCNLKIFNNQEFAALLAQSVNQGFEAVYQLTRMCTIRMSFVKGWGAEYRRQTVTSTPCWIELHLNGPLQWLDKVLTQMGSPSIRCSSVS

Regarding `C=C1C(=O)O[C@@H]2C[C@@]3(C)CC[C@@H](O[Si](C)(C)C(C)(C)C)C(=C)[C@@H]3C[C@H]12`, the inhibition in [1] amounted to 27.8%.
On the same count and under the same terms, with `C=C1C(=O)O[C@@H]2C[C@@]3(C)CC[C@@H](OC(=O)C4CC4)C(=C)[C@@H]3C[C@H]12` the figure was 4.63%; with `C=C1C(=O)O[C@@H]2C[C@@]3(C)CC[C@@H](OC(=O)CCCCCCC)[C@]4(CO4)[C@@H]3C[C@H]12`, -7.65%; with `C=C1C(=O)O[C@@H]2C[C@@]3(C)CC[C@@H](OC(C)=O)[C@]4(CO4)[C@@H]3C[C@H]12`, -2.36%.
With `C=C1C(=O)O[C@@H]2C[C@@]3(C)CC[C@@H](OC(=O)c4ccccc4)[C@]4(CO4)[C@@H]3C[C@H]12`, the inhibition in [1] turned out to be 26.7%.
The same measure, in the same setting: as for `C=C1C(=O)O[C@@H]2C[C@@]3(C)CC[C@@H](OC(C)=O)C(=C)[C@@H]3C[C@H]12`, the figure is 6.58%.
As to `C=C1C(=O)O[C@@H]2C[C@@]3(C)CC[C@@H](OC(=O)C4=CCCCC4)[C@]4(CO4)[C@@H]3C[C@H]12`, in assay [2], the inhibition entry is “inactive”. Also, in [1], the inhibition was determined as 34.8%.
In the case of `C=C1C(=O)O[C@@H]2C[C@@]3(C)CC[C@@H](OC(=O)[C@@H](NC(=O)OC(C)(C)C)C(C)C)C(=C)[C@@H]3C[C@H]12`, in assay [1], the inhibition was 22%.
On to `C=C1C(=O)O[C@@H]2C[C@@]3(C)CCC[C@H](C)[C@@]34O[C@H]4[C@H]12`, for which the inhibition entry in assay [3], in assay [2], in [4], in assay [5] and in [6] was “Active” throughout. Further, in [1], the inhibition is 77.7%.
In the case of `C=C1C(=O)O[C@@H]2C[C@@]3(C)CC[C@@H](OC(=O)/C=C/C(=O)OCC)[C@]4(CO4)[C@@H]3C[C@H]12`, the inhibition entry in assay [3], in assay [2] and in assay [4] was “Active” each time. Also, in assay [1], the inhibition was 71.3%.
As for `C=C1[C@H](O)CC[C@]2(C)C[C@H]3OC(=O)[C@@H](CN(C)C)[C@H]3C[C@@H]12`, in [7], the inhibition entry is “Active”.
Turning to `C=C1C(=O)O[C@@H]2C[C@@]3(C)CC[C@@H](O)[C@]4(CO4)[C@@H]3C[C@H]12`, the inhibition entry in assay [3], in [2], in assay [4], in assay [5] and in assay [6] was “Active” in each case. In assay [1], the inhibition was 46%.
As for `CN(C)C[C@@H]1C(=O)O[C@@H]2C[C@@]3(C)CC[C@@H](OC(=O)C4=CCCCC4)[C@]4(CO4)[C@@H]3C[C@H]12`, the inhibition entry in assay [7] was “Active”.
With `C=C1C(=O)O[C@@H]2C[C@@]3(C)CC[C@@H](O)C(=C)[C@@H]3C[C@H]12`, the inhibition entry in assay [3], in [2], in assay [4] and in [6] was “Active” in each case. In addition, the inhibition in [1] is 61.9%.
With `C=C1C(=O)O[C@@H]2C[C@@]3(C)CC[C@@H](OC(=O)/C=C/CCC)[C@]4(CO4)[C@@H]3C[C@H]12`, in [1], the inhibition was found to be 13.5%.
Take `C=C1C(=O)O[C@@H]2C[C@@]3(C)CC[C@@H](OC(=O)CP(=O)(OCC)OCC)[C@]4(CO4)[C@@H]3C[C@H]12`: the inhibition in assay [1] turned out to be 3.67%.
Take `C=C1C(=O)O[C@@H]2C[C@@]3(C)CCC[C@]4(CO4)[C@@H]3C[C@H]12`: the inhibition in [1] was 3.08%.
Consider `CCOC(=O)/C=C/C(=O)O[C@@H]1CC[C@]2(C)C[C@H]3OC(=O)[C@@H](CN(C)C)[C@H]3C[C@H]2[C@@]12CO2.O=C(O)/C=C/C(=O)O`, for which the inhibition entry (in assay [8]; in assay [9]; in the assay with Mus musculus [10]; in the assay with Mus musculus [11]; in assay [12]; in the assay on Mus musculus [13]) was “Active” throughout. The inhibition entry (in [15]; in the assay on Mus musculus [16]) was “Active” throughout. Further, the outcome in the assay on Mus musculus [14] was Active. Further, the Activity in the assay on Mus musculus [17] is recorded as 53.5%.
With `C=C1C(=O)O[C@@H]2C[C@@]3(C)CCC(=O)C(=C)[C@@H]3C[C@H]12`, the inhibition in assay [1] was determined as 2.24%.
Still for that read-out and setting: with `C=C1C(=O)O[C@@H]2C[C@@]3(C)CC[C@@H](OC(=O)[C@@H](NC(=O)OC(C)(C)C)C(C)C)[C@]4(CO4)[C@@H]3C[C@H]12` the figure was 17.1%; with `C#CCCCC(=O)O[C@@H]1CC[C@]2(C)C[C@H]3OC(=O)C(=C)[C@H]3C[C@H]2[C@@]12CO2`, 6.65%.

Usually inhibition stands for the change of the read-out against control, counted positive when it falls.

The values above are taken from ChEMBL document CHEMBL4270598, “Synthesis and discovery of a drug candidate for treatment of idiopathic pulmonary fibrosis through inhibition of TGF-β1 pathway” (Eur J Med Chem, 2018).
